In ChEMBL document CHEMBL2046328, “Structure-based design of rhodanine-based acylsulfonamide derivatives as antagonists of the anti-apoptotic Bcl-2 protein” (Bioorg Med Chem, 2012):
In brackets after ≈: the same amount, converted by molar mass.

Key:
HepG2 = experiment: Antiproliferative activity against human HepG2 cells after 48 hrs by MTT assay; type: functional, cell-based; details: HepG2, 48 h
Procedure, shortened: (§1)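 Cells were seeded at 7×10^3 per well and grown 24 h, then exposed to compounds for 48 h. MTT was added for 6 h, followed by 10% SDS in 0.01 N HCl for 4 h at 37 °C, and absorbance was read at 570 nm. Survival is expressed relative to untreated cells. IC50 came from 6-well replicates in at least two independent experiments.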

PC-3 = experiment: Antiproliferative activity against human PC3 cells after 48 hrs by MTT assay; type: functional, cell-based; details: PC-3, 48 h; procedure, shortened: as §1
[1] = Antiproliferative activity against mouse B16/F10 cells after 48 hrs by MTT assay; type: functional, cell-based; details: B16-F10, 48 h; procedure, shortened: as §1
[2] = Inhibition of FAM-Bak-BH3 binding to human N-terminal His6-tagged Bcl2 isoform 2 after 4 hrs by fluorescence polarization assay

SMILES	IC50 (HepG2) [µg/mL]	IC50 (PC-3) [µg/mL]	Ki [2] [nM]	IC50 [1] [µg/mL]
Cc1ccc(S(=O)(=O)NC(=O)[C@H](Cc2ccccc2)NC2=NC(=O)/C(=C/c3ccccc3F)S2)cc1	18.7 (≈ 35.8 µM)	22.1 (≈ 42.1 µM)	–	11.9 (≈ 22.7 µM)
Cc1ccc(S(=O)(=O)NC(=O)[C@H](Cc2ccccc2)NC2=NC(=O)/C(=C/c3ccccc3Cl)S2)cc1	21 (≈ 38.9 µM)	16 (≈ 29.6 µM)	20	12.2 (≈ 22.6 µM)
Cc1ccc(S(=O)(=O)NC(=O)[C@H](Cc2ccccc2)NC2=NC(=O)/C(=C/c3ccc(-c4ccccc4)cc3)S2)cc1	16.6 (≈ 28.5 µM)	16.4 (≈ 28.1 µM)	310	12.5 (≈ 21.6 µM)
Cc1ccc(S(=O)(=O)NC(=O)[C@H](CC(C)C)NC2=NC(=O)/C(=C/c3cccc(Cl)c3)S2)cc1	16.5 (≈ 32.6 µM)	16.8 (≈ 33.1 µM)	–	13.4 (≈ 26.4 µM)
Cc1cc2c(C(C)C)c(O)c(O)c(C=O)c2c(O)c1-c1c(C)cc2c(C(C)C)c(O)c(O)c(C=O)c2c1O [GOSSYPOL]	10.2 (≈ 19.6 µM)	6.71 (≈ 12.9 µM)	334	5.56 (≈ 10.7 µM)

The next lines start with results.

IC50 (HepG2) [µg/mL]	IC50 (PC-3) [µg/mL]	Ki [2] [nM]	SMILES	IC50 [1] [µg/mL]
13.3 (≈ 26.4 µM)	15.6 (≈ 30.8 µM)	–	Cc1ccc(S(=O)(=O)NC(=O)[C@H](CC(C)C)NC2=NC(=O)/C(=C/c3ccccc3Cl)S2)cc1	8.52 (≈ 16.8 µM)
21.2 (≈ 43.2 µM)	11.9 (≈ 24.1 µM)	25	Cc1ccc(S(=O)(=O)NC(=O)[C@@H](NC2=NC(=O)/C(=C/c3ccccc3Cl)S2)C(C)C)cc1	8.8 (≈ 17.9 µM)
16.4 (≈ 33.6 µM)	15.3 (≈ 31.3 µM)	–	Cc1ccc(S(=O)(=O)NC(=O)[C@H](CC(C)C)NC2=NC(=O)/C(=C/c3ccccc3F)S2)cc1	11.3 (≈ 23.1 µM)
20.2 (≈ 41.4 µM)	15 (≈ 30.8 µM)	–	COc1ccccc1/C=C1\SC(N[C@H](C(=O)NS(=O)(=O)c2ccc(C)cc2)C(C)C)=NC1=O	13.5 (≈ 27.7 µM)
12.8 (≈ 26.2 µM)	20.3 (≈ 41.6 µM)	672	COc1ccc(/C=C2\SC(N[C@H](C(=O)NS(=O)(=O)c3ccc(C)cc3)C(C)C)=NC2=O)cc1	11.6 (≈ 23.8 µM)
18.2 (≈ 39.8 µM)	11.9 (≈ 26 µM)	3010	Cc1ccc(S(=O)(=O)NC(=O)[C@@H](NC2=NC(=O)/C(=C/c3ccccc3)S2)C(C)C)cc1	7.46 (≈ 16.3 µM)
